Results: ChEMBL document CHEMBL2062427, “Synthesis, chemical reactivity as Michael acceptors, and biological potency of monocyclic cyanoenones, novel and highly potent anti-inflammatory and cytoprotective agents” (J Med Chem, 2012)
Calls of active or inactive are those of the source. The rule behind the calls is not given here.

Tests used:
RAW264.7 [1] = experiment: Antiinflammatory activity in mouse RAW264.7 cells assessed as inhibition of IFNgamma-stimulated NO production pretreated for 2 hrs before IFNgamma challenge measured after 24 hrs by Griess reaction; type: functional, cell-based
Outline: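 RAW 264.7 cells seeded at 30,000/well in triplicate; next day pre-treated 2 h with DMSO or 2-fold serial dilutions (0–200 nM or 0–10 µM), then IFN-γ 20 ng/mL for 24 h. Medium NO by Griess; viability by WST-1. IC50 from suppression of IFN-γ-induced NO normalized to viability; mean of three independent experiments, SD.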

[2] = biological target: NAD(P)H dehydrogenase [quinone] 1 (Mus musculus) (UniProt Q64669); experiment: Induction of NQO1 activity in mouse Hepa-1c1c7 cells assessed as concentration require to double the specific enzyme activity after 48 hrs; type: cell-based
Outline: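 Hepa1c1c7 cells, 10,000/well, grown 24 h, then exposed to serial dilutions for 48 h. Potency expressed as concentration doubling NQO1 specific enzyme activity (CD).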

[3] = Cytotoxicity against C57BL/6 mouse BMDM cells assessed as LDH release after 24 hrs; type: cell-based; conditions: bone marrow-derived macrophages (BMDM cells)
Outline: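 Macrophages exposed to compound without LPS for 24 h; culture supernatant assayed for % LDH released as cell-death measure. Averages of 2 independent experiments, SD.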

BMDM [4] = experiment: Antiinflammatory activity in C57BL/6 mouse BMDM cells assessed as inhibition of LPS-stimulated TNFalpha production at 0.5 uM pretreated for 1 hr before LPS challenge after 8 to 24 hrs by immunoassay; type: functional, cell-based
Outline: (§1)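 Macrophages given compound at 0.5 µM; LPS 100 ng/mL added 1 h after start of compound treatment, for 8 h or 24 h. Supernatants collected at 8 or 24 h and assayed for LDH release (% released, cell death), TNF-α or IL-1β (pg/mL). Averages of 2 independent experiments, SD.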

[5] = Induction of apoptosis in LPS-stimulated C57BL/6 mouse BMDM cells assessed as LDH release at 0.5 uM pretreated for 1 hr before LPS challenge after 24 hrs; type: cell-based; outline: as §1
BMDM [6] = experiment: Antiinflammatory activity in C57BL/6 mouse BMDM cells assessed as inhibition of LPS-stimulated TNFalpha production at 0.1 uM pretreated for 1 hr before LPS challenge after 8 to 24 hrs by immunoassay; type: functional, cell-based
Outline: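 Macrophages pretreated with compound, then given LPS (100 ng/mL) 1 h after the start of compound exposure for 8 h or 24 h. Culture supernatants were collected at 8 h or 24 h and assayed for secreted TNF-α (pg/mL). Controls were untreated cells and cells given compound without LPS (24 h). Averages of 2 independent experiments; error is standard deviation.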

[7] = Induction of apoptosis in LPS-stimulated C57BL/6 mouse BMDM cells assessed as LDH release at 0.1 uM pretreated for 1 hr before LPS challenge after 8 hrs; type: cell-based
Outline: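 Cells were compound-treated, and LPS (100 ng/mL) was added 1 h after the start of compound treatment for 8 h. Supernatant lactate dehydrogenase was measured as % LDH released, as a cell-death read-out. Comparison arms were no-LPS (compound 24 h) and untreated cells. Mean of 2 independent experiments, with standard deviation error bars.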

BMDM [8] = experiment: Antiinflammatory activity in C57BL/6 mouse BMDM cells assessed as inhibition of LPS-stimulated […] production at 0.5 uM pretreated for 1 hr before LPS challenge after 8 to 24 hrs by immunoassay; type: functional, cell-based; outline: as §1
RAW264.7 [9] = experiment: Ratio of CDDO IC50 to compound IC50 for antiinflammatory activity in mouse RAW264.7 cells assessed as inhibition of IFNgamma-stimulated NO production; type: functional
[10] = Induction of apoptosis in LPS-stimulated C57BL/6 mouse BMDM cells assessed as LDH release at 0.5 uM pretreated for 1 hr before LPS challenge after 8 hrs; type: cell-based; outline: as §1

Chain of NAD(P)H dehydrogenase [quinone] 1 (Mus musculus) (Q64669 whole entry): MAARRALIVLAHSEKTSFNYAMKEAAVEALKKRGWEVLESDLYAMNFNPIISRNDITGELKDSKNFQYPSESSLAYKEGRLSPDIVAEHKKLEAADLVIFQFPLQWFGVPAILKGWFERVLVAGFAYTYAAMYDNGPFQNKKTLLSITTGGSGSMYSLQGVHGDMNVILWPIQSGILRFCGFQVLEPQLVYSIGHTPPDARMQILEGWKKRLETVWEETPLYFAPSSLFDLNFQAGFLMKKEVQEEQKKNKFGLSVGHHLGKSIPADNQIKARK

Row | SMILES | IC50 (RAW264.7 [1]) [nM] | CD [2] [nM] | MNTC at 24 h [3] [nM] | other results
1 | C#CC1(C)C=C(C#N)C(=O)CC1 (stereo not drawn) | 152 | 100 | – | –
2 | CC1(C)CC[C@]2(C(=O)O)CC[C@]3(C)[C@H](C(=O)C=C4[C@@]5(C)C=C(C#N)C(=O)C(C)(C)[C@@H]5CC[C@]43C)[C@@H]2C1 [BARDOXOLONE] | 16.5 | – | – | –
3 | COC(=O)[C@]12CCC(C)(C)C[C@H]1[C@H]1C(=O)C=C3[C@@]4(C)C=C(C#N)C(=O)C(C)(C)[C@@H]4CC[C@@]3(C)[C@]1(C)CC2 [BARDOXOLONE METHYL] | – | – | 500 | Activity (BMDM [4]): Active; Activity [5]: Not Active
4 | C#C[C@]12C=C(C#N)C(=O)C=C1[C@@]1(C)C=C(C#N)C(=O)C(C)(C)[C@@H]1CC2 (racemic) | – | – | 100 | Activity (BMDM [6]): Active; Activity [7]: Not Active
5 | CC1(C#N)C=CC(=O)C(C#N)=C1 (stereo not drawn) | 219 | 58 | – | –
6 | C=CC1(C)C=CC(=O)C(C#N)=C1 (stereo not drawn) | 170 | 150 | – | –
7 | CC1(C)C=CC(=O)C(C#N)=C1 | 305 | 150 | – | –
8 | C#CC1(C)C=CC(=O)C(C#N)=C1 (stereo not drawn) | 5.8 | 22 | 500 | Activity (BMDM [8]): Active; Ratio IC50 (RAW264.7 [9]): 2; Activity (BMDM [4]): Active; Activity [10]: Toxic
9 | COC(=O)C1(C)C=CC(=O)C(C#N)=C1 (stereo not drawn) | 58 | 320 | – | –
10 | CC1(C)C=C(C#N)C(=O)C(C)(C)C1 | 1900 | 1900 | – | –
11 | CC#CC1(C)C=CC(=O)C(C#N)=C1 (stereo not drawn) | 7.3 | 33 | – | Ratio IC50 (RAW264.7 [9]): 2
12 | NC(=O)Nc1sc(-c2ccc(F)cc2)cc1C(N)=O | – | – | 500 | Activity (BMDM [8]): inactive; Activity (BMDM [4]): Active; Activity [10]: Toxic
